Apaf-1 act: activators of human Apaf-1 apoptosome, primary screen, biochemical, DEVD-Rh110 fluorescence, uHTS | Apoptotic protease-activating factor 1 (Homo sapiens), O14727 | actives 0.31% (n = 330,000) | activity change, negative = activation, % at 20 µM | Apaf-1 apoptosome caspase-3 activation; stronger effect = lower value;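 active = activity change at or below -40% at 20 µM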
Target sequence (O14727 whole entry, looked up): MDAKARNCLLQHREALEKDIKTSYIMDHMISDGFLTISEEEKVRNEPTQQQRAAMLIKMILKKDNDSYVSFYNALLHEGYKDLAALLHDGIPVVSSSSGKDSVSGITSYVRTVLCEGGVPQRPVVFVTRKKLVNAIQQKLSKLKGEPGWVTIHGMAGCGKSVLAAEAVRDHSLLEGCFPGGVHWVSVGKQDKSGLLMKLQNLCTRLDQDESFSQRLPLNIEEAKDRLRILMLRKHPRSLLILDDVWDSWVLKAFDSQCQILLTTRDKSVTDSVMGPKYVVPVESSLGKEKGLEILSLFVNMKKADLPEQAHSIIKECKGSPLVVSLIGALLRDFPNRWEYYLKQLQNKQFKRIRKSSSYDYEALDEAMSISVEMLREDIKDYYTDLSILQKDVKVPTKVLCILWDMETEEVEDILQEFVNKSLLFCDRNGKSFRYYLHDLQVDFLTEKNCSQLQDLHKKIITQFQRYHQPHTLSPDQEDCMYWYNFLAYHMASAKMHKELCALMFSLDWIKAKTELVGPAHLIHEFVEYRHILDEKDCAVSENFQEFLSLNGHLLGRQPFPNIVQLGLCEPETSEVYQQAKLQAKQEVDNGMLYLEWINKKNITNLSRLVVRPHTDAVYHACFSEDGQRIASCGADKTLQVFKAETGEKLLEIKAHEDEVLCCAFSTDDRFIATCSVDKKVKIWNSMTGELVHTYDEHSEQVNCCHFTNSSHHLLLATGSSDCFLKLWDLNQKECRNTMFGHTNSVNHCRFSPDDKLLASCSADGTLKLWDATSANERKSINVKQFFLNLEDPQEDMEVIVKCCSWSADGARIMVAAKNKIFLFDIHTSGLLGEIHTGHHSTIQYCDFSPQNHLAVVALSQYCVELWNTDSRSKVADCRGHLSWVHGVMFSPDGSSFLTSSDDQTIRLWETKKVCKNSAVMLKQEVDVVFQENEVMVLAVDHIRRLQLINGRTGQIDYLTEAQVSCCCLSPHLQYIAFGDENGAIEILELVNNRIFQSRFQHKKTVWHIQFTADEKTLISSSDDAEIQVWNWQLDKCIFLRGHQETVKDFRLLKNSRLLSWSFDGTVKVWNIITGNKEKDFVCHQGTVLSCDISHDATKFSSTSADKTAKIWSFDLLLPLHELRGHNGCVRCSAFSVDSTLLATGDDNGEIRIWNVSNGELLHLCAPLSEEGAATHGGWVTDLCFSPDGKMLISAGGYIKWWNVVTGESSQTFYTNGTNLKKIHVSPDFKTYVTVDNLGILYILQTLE
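Material: biochemical Apaf-1 apoptosome reconstitution; Medium: 20 mM HEPES buffer, pH 7.5, containing CHAPS and BSA; Reagent: dATP, cytochrome c, and (Z-DEVD)2-Rh110 caspase-3 substrate; Times: 30 min preincubation, 50 min reaction, room temperature; Signal: Rh110 fluorescence, excitation 480 nm, emission 540 nm; Measure: Caspase-3 activity via Apaf-1.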
Rh110 act interf: Rh110 fluorescence interference by putative Apaf-1 activators, confirmation, artefact control for Apaf-1 activator project, biochemical, 20 µM. AID 504616, 2011. fluorescence interference (activity change), % at 20 µM, hits read low. quenched caspase reaction, Ex480/Em540. 980 tested, under 10 active. shares compounds with Apaf-1 act;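 active = mean activity change at or below -40% when tested at 20 µM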
Apaf-1 act conf2: Apaf-1 activators, single-dose retest, confirmation, biochemical, fluorescence, DEVD-Rh110, 20 µM; activity change, negative = activation, % at 20 µM; reconstituted apoptosome caspase-3 activity; stronger effect = lower value; AID 504617, 2011; shares compounds with Apaf-1 act; actives 5% (n = 980);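 active = mean activity change at or below -40%, meaning activation of 40% or more, at 20 µM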
The depositor's hits bear a star; . = no result given. The list is a sample of the results.

SMILES | Apaf-1 act | Rh110 act interf | Apaf-1 act conf2
CC(=O)Nc1cc(OC(C)=O)c2nonc2c1OC(C)=O | 97.9 | . | .
C=CCNC(C(=O)Nc1cccc(OC)c1)c1ccccc1 (stereo not drawn) | 42.9 | . | .
CCOCCCNC1=C(Cl)C(=O)c2ccccc2C1=O | 47.9 | . | .
CCOC(=O)c1c(NC(=O)c2ccco2)n(C2CCCCC2)c2nc3ccccc3nc12 | 87.5 | . | .
CC1=NN(c2ccc(C(=O)O)c(N)c2)C(=O)C1 | 62.1 | . | .
CCN1CCN(Cc2ccc(NC(=O)c3cc(NC(=O)C(=O)c4c[nH]c5ccccc45)cc(OC)c3)cc2C(F)(F)F)CC1 | 41.5 | . | .
CCOC(=O)CNC(=O)C1c2ccccc2C(=O)N(c2ccc(OC)cc2)C1c1ccc(OC)cc1 (stereo not drawn) | -41.9* | -0.3 | 12.0
O=C(c1ccccc1)N1CCCOC1c1ccccc1 (stereo not drawn) | -67.0* | 6.0 | 15.8
Cc1c(C#N)c(=O)oc2ccc3ccccc3c12 | -97.5* | . | .
CC1=NN(c2ccc(S(=O)(=O)O)cc2Cl)C(=O)C1 | 66.2 | . | .
CCC(C)NC(=O)C1CCN(S(=O)(=O)c2cccc3cccnc23)CC1 (stereo not drawn) | -456.3* | -6.5 | 8.7
COc1ccc(Oc2nnc(-c3ccc(C)cc3)c3ccccc23)cc1 | -172.1* | 9.8 | 14.0
Oc1ccc(/C=N\Nc2cc(N3CCOCC3)nc(N3CCOCC3)n2)c(O)c1 | 85.1 | . | .
C[C@@H]1CCCCCCCCC(=O)OCCN[C@H](C)CCCCCCCCC(=O)OCCN[C@H](C)CCCCCCCCC(=O)OCCN1 | 68.5 | . | .
Cc1cc(C(=O)N/N=C/c2c(C)[nH]n(-c3ccccc3)c2=O)n[nH]1 | 76.7 | . | .
COc1ccc(-c2cc3c(nn2)-c2ccccc2C3=O)cc1 | 77.3 | . | .
COc1ccc(C2CC(=O)Oc3c(C(CCN4CCCC(C)C4)c4ccc(N(C)C)cc4)c(OC)cc(OC)c32)cc1 (stereo not drawn) | 49.1 | . | .
CCOc1ccccc1N1CSC2=C(C#N)C(c3c(OC)ccc4ccccc34)CC(=O)N2C1 (stereo not drawn) | 40.8 | . | .
O=S1(=O)N=C(Nc2ccc(S(=O)(=O)N3CCCCC3)cc2)c2ccccc21 | -44.4* | -2.9 | 8.6
CCOC(=O)c1sc(NC(=O)c2ccco2)c(C#N)c1C | -210.9* | -1.3 | 12.3
CN(CCO)c1cc(Sc2nc3ccccc3s2)c2nonc2c1[N+](=O)[O-] | 51.8 | . | .
CC(C)NC(=O)C1CCN(S(=O)(=O)c2ccc(N3CCCC3=O)cc2)CC1 | -331.6* | -3.0 | 2.2
COc1cc(OC)cc(-c2sc3ccc(OC)cc3c2-c2ccc(OCCN3CCCCC3)cc2)c1 | 59.7 | . | .
O=[N+]([O-])c1cccnc1SCc1ccccc1 | -514.3* | 9.7 | 8.7
O=C1NC2=C(CCc3ccccc32)C(c2ccc(Br)cc2)N1 (stereo not drawn) | 69.1 | . | .
SMILES | Apaf-1 act | Rh110 act interf | Apaf-1 act conf2
CC(N=Cc1cccc(O)c1O)c1ccccc1 (stereo not drawn) | 71.3 | . | .
COc1cc(/C=N/NC(=O)c2ccncc2)ccc1OCC(=O)Nc1cccc([N+](=O)[O-])c1 | -125.3* | -2.2 | -23.7
COc1ccc(NC(=O)CN2CCC(C)CC2)cc1 | -51.9* | -0.6 | 3.2
Cc1ccc(C(=O)N/C(=C\c2ccc(-c3ccccc3[N+](=O)[O-])o2)C(=O)NCCN(C)C)cc1 | 52.8 | . | .
C=CCNC(=O)c1c(N)n(-c2cccc(S(N)(=O)=O)c2)c2nc3ccccc3nc12 | 60.9 | . | .
COC(=O)c1ccc(C(=O)Nc2ccc(N)cc2N)cc1 | 48.2 | . | .
COc1cc2c(cc1OC)C1=C(C#N)CCC(=O)N1CC2 | 50.0 | . | .
CN1C[C@H](C(=O)N[C@]2(C)O[C@@]3(O)[C@@H]4CCCN4C(=O)[C@H](Cc4ccccc4)N3C2=O)CC2c3cccc4[nH]cc(c34)C[C@H]21 (stereo partly drawn) | 9.8 | . | .
O=C1C2C3C=CC(C3)C2C(=O)N1CNc1ccc(O)cc1 (stereo not drawn) | 93.5 | . | .
c1ccc(C(c2nnnn2C2CCCCC2)N2CCc3ccccc3C2)nc1 (stereo not drawn) | 64.4 | . | .
CC(=O)N1CCN(C2=Nc3cccc4cccc2c34)CC1 | 80.1 | . | .
COc1cc(O)c(NC(C)=O)c2nonc12 | 86.5 | . | .
Cc1ccc(S(=O)(=O)C(C#N)c2nc3ccccc3nc2N2CCCC2)cc1 (stereo not drawn) | 77.2 | . | .
O=C(NCCc1ccccc1)c1ccccc1SCC(=O)N1CCCC1 | 60.3 | . | .
CC1(C)CC(=O)c2c(-c3cccnc3)n[nH]c2C1 | 43.3 | . | .
CCOc1ccc(-c2nc(CSc3nnc(N)s3)cs2)cc1 | -523.1* | 5.4 | 11.3
N#Cc1nc(-c2ccco2)oc1N1CCc2ccccc2C1 | 51.7 | . | .
CNC(=S)NNC(=O)c1sccc1OCc1cccc(C(F)(F)F)c1 | -189.5* | 12.0 | 6.9
CC(=O)N(/N=C1\Sc2ccccc2C1=O)c1cccc(C)c1 | 85.8 | . | .
CC[C@@H](C)[C@@H]1CN([C@@H](CN2CCC[C@H]2CN2C(N)=NC[C@H]2C(C)C)C(C)C)C(=N)N1CCc1ccc(Cl)c(Cl)c1 | 51.0 | . | .
COc1ccc(S(=O)(=O)NNC(=O)c2cc3c4ccccc4n(C)c3s2)cc1 | -407.3* | -2.8 | 14.0
COCc1cc(=O)[nH]c(Sc2c(-c3ccccc3)c3ccc(Cl)cc3[nH]c2=O)n1 | -49.5* | 10.1 | 10.9
S=C(Nc1ccc2[nH]ccc2c1)NC1CCCCC1 | -86.4* | 2.3 | 20.8
COc1cccc(N2C(=O)CC(Nc3ccc(N4CCOCC4)cc3)C2=O)c1 (stereo not drawn) | -393.1* | 0.6 | 15.7
COc1cccc2c1C(=O)c1c(O)c3c(c(O)c1C2=O)C[C@@](O)(C(=O)CO)C[C@@H]3O[C@H]1C[C@H](N)[C@H](O)[C@H](C)O1 | 57.7 | . | .
SMILES | Apaf-1 act | Rh110 act interf | Apaf-1 act conf2
COc1ccc(NC(=S)N2CCC(C(=O)c3ccc(C)cc3)CC2)cc1 | -102.6* | 6.7 | 3.2
Cc1ccc2ccc(C3C(=O)c4ccccc4C3=O)nc2c1 | -169.6* | 9.9 | 8.0
COc1cc(/C=C2/C(=O)N(c3ccc([N+](=O)[O-])cc3)N=C2N2CCOCC2)ccc1O | 86.4 | . | .
Cc1ccc(-n2nc3c(c2NC(=O)c2ccco2)CS(=O)(=O)C3)cc1C | -390.6* | -9.3 | 8.0
CN1C(=O)c2cccc3c(S(=O)(=O)NCc4ccco4)ccc1c23 | 54.5 | . | .
O=C1NC(=O)[C@@H]2C3c4ccccc4C=CN3[C@H](C(=O)c3cccs3)[C@H]12 (stereo partly drawn) | 47.4 | . | .
CC12COC3(P(=O)(c4ccccc4)c4ccccc4)CC1CCC23CP(=O)(c1ccccc1)c1ccccc1 (stereo not drawn) | 41.3 | . | .
NS(=O)(=O)c1cccc(NC(=O)CCS(=O)(=O)c2ccc(Cl)cc2)c1 | -253.5* | 1.6 | 3.0
CCOc1cc(/C=C2\C(=O)N(c3ccc(C(N)=O)cc3)N=C2C)ccc1OC(=O)c1cccs1 | 93.5 | . | .
CCc1ccc(OCC(=O)N/N=C2\CC(=O)c3ccccc32)cc1 | 83.6 | . | .
CCOCCCNC(=O)COc1ccc(OC)cc1 | -293.3* | 11.9 | 11.9

Bioassay records deposited in PubChem BioAssay by Sanford-Burnham Center for Chemical Genomics.
